According to publication PMC2714051 (European journal of medicinal chemistry, 2008):
≈ marks a conversion by molar mass, not a printed value.

Experiments:
bovine brain tubulin = assay: [3H]colchicine binding to tubulin; conditions: 1 μM drug; 1.0 μM tubulin, 5.0 μM [3H]colchicine, 10 min 37 °C
[1] = tested on: MCF-7 human breast cancer cells; assay: MCF-7 cell growth, sulforhodamine B; format: cell-based
SF-295 (glyoblastoma) = assay: MTT cytotoxicity assay, SF-295; format: cell-based; conditions: Homo sapiens, SF-295, 72 h, read-out: Cytotoxic activity IC50
Method in brief: (§1)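 Test compounds at 0.0009–5 µg/mL were incubated with the human tumour cells for 72 h. Growth was read by the cells' reduction of yellow MTT to blue formazan.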

MDA/MB-435 (breast) = assay: MTT cytotoxicity assay, MDA/MB-435; format: cell-based; conditions: Homo sapiens, MDA-MB-435, 72 h, read-out: Cytotoxic activity IC50
Method in brief: as §1

HCT-8 (colon) = assay: MTT cytotoxicity assay, HCT-8; format: cell-based; conditions: Homo sapiens, HCT-8, 72 h, read-out: Cytotoxic activity IC50
Method in brief: as §1

HL-60 (leukemia) = assay: MTT cytotoxicity assay, HL-60; format: cell-based; conditions: Homo sapiens, HL-60, 72 h, read-out: Cytotoxic activity IC50
Method in brief: as §1

SMILES | Colchicine binding % inhibition ± SD (bovine brain tubulin) [%] | IC50 ([1]; Homo sapiens, MCF7, 48 h, read-out: MCF-7 cell growth IC50 ± SD) [nM] | IC50 (SF-295 (glyoblastoma)) [µg/mL] | IC50 (MDA/MB-435 (breast)) [µg/mL] | IC50 (HCT-8 (colon)) [µg/mL] | IC50 (HL-60 (leukemia)) [µg/mL] | Fold less active than CA4 as an inhibitor of MCF-7 cell growth ([1]; in comparison with CA4)
COc1ccc(/C=C\c2cc(OC)c(OC)c(OC)c2)cc1O [CA4, combretastatin A-4, reference compound] | 85 ± 5 | 1.4 ± 0.1 | – | – | – | – | –
COc1ccc(Sc2cc(OC)c(OC)c(OC)c2)cc1 [compound 1, 1,2,3-trimethoxy-5-[(4-methoxyphenyl)thio]benzene] | – | – | 0.01 (≈ 0.0326 µM) | 0.001 (≈ 0.00326 µM) | 0.01 (≈ 0.0326 µM) | 0.001 (≈ 0.00326 µM) | about 10 fold
COc1ccc([S+]([O-])c2cc(OC)c(OC)c(OC)c2)cc1 (stereo not drawn) [compound 2, 1,2,3-trimethoxy-5[(4-methoxyphenyl)sulfinyl]benzene] | – | – | 0.47 (≈ 1.46 µM) | 0.09 (≈ 0.279 µM) | 0.15 (≈ 0.465 µM) | 0.11 (≈ 0.341 µM) | –
COc1ccc(S(=O)(=O)c2cc(OC)c(OC)c(OC)c2)cc1 [compound 3, 1,2,3-trimethoxy-5[(4-methoxyphenyl)sulfonyl]benzene] | – | – | 2.61 (≈ 7.71 µM) | 0.75 (≈ 2.22 µM) | 3.95 (≈ 11.7 µM) | 1.53 (≈ 4.52 µM) | –
